Data as given in ChEMBL document CHEMBL1144571, “ABP688, a novel selective and high affinity ligand for the labeling of mGlu5 receptors: identification, in vitro pharmacology, pharmacokinetic and biodistribution studies” (Bioorg Med Chem, 2007).
Blank lines part the entries; values can stand above or below the compound they belong to. The source made the active and inactive calls.

How the values were obtained:
[1] = biological target: T1, Metabotropic glutamate receptor 5 (Homo sapiens, UniProt P41594); assay: Displacement of [3H]ABP688 from human mGluR5 receptor expressed in L (tk-) cells; format: cell-based
[2] = biological target: T2, Metabotropic glutamate receptor 5 (Rattus norvegicus, UniProt P31424); assay: Displacement of [3H]ABP688 from mGluR5 in rat brain membrane; format: cell membranes
[3] = biological target: T1, Metabotropic glutamate receptor 5; assay: Displacement of [3H]M-MPEP from human mGluR5 receptor expressed in L (tk-) cells; format: cell-based
How it was run: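 Membranes from L(tk-) cells expressing recombinant human mGluR5, incubated with 2 nM [3H]-M-MPEP over a range of competitor concentrations. Non-specific binding was taken with 1 µM unlabeled M-MPEP. Readout is percent specific binding.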

[4] = biological target: T1, Metabotropic glutamate receptor 5; assay: Activity at human recombinant mGluR5 expressed in L(tk-) cells assessed as inhibition of glutamate-induced calcium release; format: functional, cell-based
[5] = biological target: T1, Metabotropic glutamate receptor 5; assay: Activity at human recombinant mGluR5 expressed in L(tk-) cells assessed as inhibition of quisqualate-induced phosphoinositol accumulation; format: functional, cell-based
[6] = biological target: Metabotropic glutamate receptor 1 (Homo sapiens) (UniProt Q13255); assay: Activity at human recombinant mGluR1 expressed in L(tk-) cells assessed as basal phosphoinositol level
[7] = biological target: Metabotropic glutamate receptor 1 (Homo sapiens) (UniProt Q13255); assay: Activity at human recombinant mGluR1 expressed in L(tk-) cells assessed as inhibition of quisqualate-induced phosphoinositol accumulation at 10 uM; format: functional, cell-based
How it was run: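 Inhibition of quisqualate (40 µM)-stimulated PI accumulation in hmGluR1-expressing cells cultured in glutamate-free DMEM (2 mM L-glutamine, proline, 10% dialyzed FCS, geneticin). Percent control ± SD, n = 3 independent determinations, each in triplicate.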

Plasma [8] = assay: Drug distribution in rat plasma; format: ADME, cell-free
How it was run: (§1)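 Fresh heparinized rat or human blood spiked with [3H]ABP688 (5–500,000 pg/mL) at 37 °C. Plasma separated by centrifugation (1500g, 10 min, 37 °C), total radioactivity counted in plasma and blood, hematocrit measured (n = 3). Plasma fraction fP (%) = (Cp/Cb)·(1−H)·100.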

[9] = Volume of distribution in Wistar rat at 4 ug/kg, iv; format: ADME, organism-based; conditions: in vivo, 0.004 mg/kg, read-out: Vss
How it was run: (§2)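 Male Wistar rats (220–250 g) given 4 µg/kg [3H]ABP688 in EtOH/5% glucose (1:99), 1 mL/kg, into the exposed femoral vein under light isoflurane. n = 3 per time point; plasma and tissues collected, total radioactivity by scintillation, parent by LC-radiodetection with unlabeled internal standard. Bi-exponential compartmental PK analysis.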

Rattus norvegicus = assay: Drug uptake in Wistar rat at 4 ug/kg, iv; format: ADME, organism-based; conditions: in vivo, 0.004 mg/kg; how it was run: as §2
Plasma [10] = assay: Drug distribution in human plasma; format: ADME, cell-free; how it was run: as §1
[11] = Metabolic stability assessed as intrinsic clearance in human liver microsomes; format: ADME, Microsome
How it was run: (§3)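 Pooled liver microsomes (male Sprague-Dawley rat; mixed-gender Caucasian human), 0.2 mg protein/mL, incubated with [3H]ABP688 (0.92 µmol/L) for 40 min at 37 °C in 0.1 M sodium phosphate pH 7.4 containing 4 mM UDPGA, 1 mM β-NADPH and 5 mM MgCl2. Parent depletion tracked by on-line radio-HPLC; intrinsic clearance from parent kinetics.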

[12] = Metabolic stability assessed as intrinsic clearance in Sprague-Dawley rat liver microsomes; format: ADME, Microsome; how it was run: as §3
[13] = Protein binding in rat plasma as percentage unbound; format: ADME, cell-free
How it was run: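 Rat or human plasma spiked with [3H]ABP688 (50–500,000 pg/mL) and ultrafiltered at 37 °C through a 30 kDa cut-off device. Radioactivity in ultrafiltrate (Cu) and in sample before filtration (Cp) counted by liquid scintillation; fu (%) = Cu/Cp·100.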

Brain [14] = assay: Drug level in Wistar rat brain at 4 ug/kg, iv after 5 mins; format: ADME, organism-based; conditions: in vivo, 0.004 mg/kg; how it was run: as §2
Brain [15] = assay: Drug uptake in Wistar rat brain at 4 µg/kg, iv; conditions: in vivo
[16] = Ratio of drug levels in brain to plasma in Wistar rat at 4 ug/kg, iv; format: ADME, organism-based; conditions: brain and plasma, 0.004 mg/kg
How it was run: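 Male Wistar rats (220–250 g) given 4 µg/kg [³H]ABP688 iv into the surgically exposed femoral vein under slight isoflurane anaesthesia, in EtOH/glucose 5% (1:99 v/v) at 1 mL/kg. Groups of n = 3 per sampling time over about 2.5 h. Plasma and brain were taken. Total radioactivity was read by liquid scintillation, and parent compound by LC-RID with unlabelled internal standard. Values are means ± SD.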

[17] = biological target: T2, Metabotropic glutamate receptor 5; assay: Binding affinity at mGluR5 in rat brain membrane; format: cell membranes
How it was run: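 Rat whole-brain membranes in Na-HEPES buffer (110 mM NaCl, 1.2 mM MgCl2, 5 mM KCl, 2.5 mM CaCl2), pH 8.0. Competition against fixed 1.5 nM [3H]ABP688, equilibrated 60 min at 37 °C, then filtered on glass-fibre and counted by liquid scintillation, in triplicate. Ki derived by Cheng–Prusoff from non-linear curve fits.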

T2 sequence (P31424 whole entry): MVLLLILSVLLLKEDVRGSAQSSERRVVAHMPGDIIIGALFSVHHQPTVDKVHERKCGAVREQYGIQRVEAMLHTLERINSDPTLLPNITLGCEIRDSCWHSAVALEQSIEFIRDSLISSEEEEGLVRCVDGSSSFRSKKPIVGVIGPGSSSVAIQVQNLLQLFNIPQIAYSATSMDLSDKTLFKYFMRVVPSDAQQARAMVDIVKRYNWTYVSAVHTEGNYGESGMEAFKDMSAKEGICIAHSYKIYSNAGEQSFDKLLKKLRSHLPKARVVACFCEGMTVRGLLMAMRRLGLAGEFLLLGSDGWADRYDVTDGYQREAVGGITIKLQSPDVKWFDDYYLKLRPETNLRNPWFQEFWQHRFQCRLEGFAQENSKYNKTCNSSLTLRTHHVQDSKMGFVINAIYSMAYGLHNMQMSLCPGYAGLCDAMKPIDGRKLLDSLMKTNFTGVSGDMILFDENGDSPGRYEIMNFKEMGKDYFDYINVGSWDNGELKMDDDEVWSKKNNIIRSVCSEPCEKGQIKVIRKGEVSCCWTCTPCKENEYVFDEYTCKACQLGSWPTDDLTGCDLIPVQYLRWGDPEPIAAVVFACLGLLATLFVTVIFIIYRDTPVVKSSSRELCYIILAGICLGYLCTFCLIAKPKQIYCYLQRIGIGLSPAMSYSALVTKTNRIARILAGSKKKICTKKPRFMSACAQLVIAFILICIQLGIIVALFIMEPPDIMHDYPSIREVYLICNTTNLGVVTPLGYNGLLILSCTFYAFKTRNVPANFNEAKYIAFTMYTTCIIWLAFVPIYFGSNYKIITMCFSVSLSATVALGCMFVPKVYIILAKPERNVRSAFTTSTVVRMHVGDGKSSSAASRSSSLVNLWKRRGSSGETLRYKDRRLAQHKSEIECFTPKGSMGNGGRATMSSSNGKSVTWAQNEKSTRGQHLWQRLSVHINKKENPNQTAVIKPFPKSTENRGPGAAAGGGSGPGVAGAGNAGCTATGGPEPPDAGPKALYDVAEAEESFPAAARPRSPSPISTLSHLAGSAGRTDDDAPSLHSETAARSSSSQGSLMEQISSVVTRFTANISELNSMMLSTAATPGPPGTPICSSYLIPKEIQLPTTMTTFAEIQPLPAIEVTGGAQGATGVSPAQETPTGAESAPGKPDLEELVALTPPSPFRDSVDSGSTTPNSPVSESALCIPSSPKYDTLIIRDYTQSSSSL
T1 sequence (P41594 whole entry): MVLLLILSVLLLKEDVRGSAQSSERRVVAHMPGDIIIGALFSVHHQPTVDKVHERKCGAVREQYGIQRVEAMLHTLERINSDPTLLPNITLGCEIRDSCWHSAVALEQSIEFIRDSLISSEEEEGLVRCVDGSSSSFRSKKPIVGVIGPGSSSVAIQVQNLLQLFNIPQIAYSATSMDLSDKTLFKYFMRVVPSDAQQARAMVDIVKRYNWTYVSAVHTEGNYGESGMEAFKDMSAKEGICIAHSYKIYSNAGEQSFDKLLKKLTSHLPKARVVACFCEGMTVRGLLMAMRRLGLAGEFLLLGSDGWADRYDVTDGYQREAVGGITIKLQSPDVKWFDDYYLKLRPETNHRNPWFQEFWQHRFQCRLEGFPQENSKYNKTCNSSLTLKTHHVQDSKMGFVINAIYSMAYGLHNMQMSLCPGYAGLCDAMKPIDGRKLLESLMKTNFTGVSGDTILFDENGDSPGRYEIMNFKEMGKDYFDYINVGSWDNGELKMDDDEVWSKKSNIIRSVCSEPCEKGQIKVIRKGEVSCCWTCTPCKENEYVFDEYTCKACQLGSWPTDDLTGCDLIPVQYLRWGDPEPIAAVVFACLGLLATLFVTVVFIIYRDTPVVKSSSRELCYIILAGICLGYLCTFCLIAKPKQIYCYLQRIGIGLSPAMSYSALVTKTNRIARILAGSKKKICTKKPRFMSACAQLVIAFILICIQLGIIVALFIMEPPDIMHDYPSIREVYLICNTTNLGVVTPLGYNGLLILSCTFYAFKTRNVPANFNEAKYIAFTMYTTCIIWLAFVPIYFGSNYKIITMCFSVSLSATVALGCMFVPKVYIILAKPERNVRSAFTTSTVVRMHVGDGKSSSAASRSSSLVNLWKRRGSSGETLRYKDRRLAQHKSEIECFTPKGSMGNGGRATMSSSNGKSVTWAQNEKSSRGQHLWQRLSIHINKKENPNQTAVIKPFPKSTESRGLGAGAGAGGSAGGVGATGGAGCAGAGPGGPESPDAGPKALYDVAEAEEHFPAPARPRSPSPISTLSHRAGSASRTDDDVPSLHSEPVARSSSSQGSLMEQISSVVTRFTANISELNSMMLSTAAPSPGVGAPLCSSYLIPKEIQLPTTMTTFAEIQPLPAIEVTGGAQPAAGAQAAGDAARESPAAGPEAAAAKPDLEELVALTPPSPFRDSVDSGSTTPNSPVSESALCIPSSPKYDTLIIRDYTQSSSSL
Metabotropic glutamate receptor 1 (Homo sapiens), sequence (Q13255 19-1194 limits assumed): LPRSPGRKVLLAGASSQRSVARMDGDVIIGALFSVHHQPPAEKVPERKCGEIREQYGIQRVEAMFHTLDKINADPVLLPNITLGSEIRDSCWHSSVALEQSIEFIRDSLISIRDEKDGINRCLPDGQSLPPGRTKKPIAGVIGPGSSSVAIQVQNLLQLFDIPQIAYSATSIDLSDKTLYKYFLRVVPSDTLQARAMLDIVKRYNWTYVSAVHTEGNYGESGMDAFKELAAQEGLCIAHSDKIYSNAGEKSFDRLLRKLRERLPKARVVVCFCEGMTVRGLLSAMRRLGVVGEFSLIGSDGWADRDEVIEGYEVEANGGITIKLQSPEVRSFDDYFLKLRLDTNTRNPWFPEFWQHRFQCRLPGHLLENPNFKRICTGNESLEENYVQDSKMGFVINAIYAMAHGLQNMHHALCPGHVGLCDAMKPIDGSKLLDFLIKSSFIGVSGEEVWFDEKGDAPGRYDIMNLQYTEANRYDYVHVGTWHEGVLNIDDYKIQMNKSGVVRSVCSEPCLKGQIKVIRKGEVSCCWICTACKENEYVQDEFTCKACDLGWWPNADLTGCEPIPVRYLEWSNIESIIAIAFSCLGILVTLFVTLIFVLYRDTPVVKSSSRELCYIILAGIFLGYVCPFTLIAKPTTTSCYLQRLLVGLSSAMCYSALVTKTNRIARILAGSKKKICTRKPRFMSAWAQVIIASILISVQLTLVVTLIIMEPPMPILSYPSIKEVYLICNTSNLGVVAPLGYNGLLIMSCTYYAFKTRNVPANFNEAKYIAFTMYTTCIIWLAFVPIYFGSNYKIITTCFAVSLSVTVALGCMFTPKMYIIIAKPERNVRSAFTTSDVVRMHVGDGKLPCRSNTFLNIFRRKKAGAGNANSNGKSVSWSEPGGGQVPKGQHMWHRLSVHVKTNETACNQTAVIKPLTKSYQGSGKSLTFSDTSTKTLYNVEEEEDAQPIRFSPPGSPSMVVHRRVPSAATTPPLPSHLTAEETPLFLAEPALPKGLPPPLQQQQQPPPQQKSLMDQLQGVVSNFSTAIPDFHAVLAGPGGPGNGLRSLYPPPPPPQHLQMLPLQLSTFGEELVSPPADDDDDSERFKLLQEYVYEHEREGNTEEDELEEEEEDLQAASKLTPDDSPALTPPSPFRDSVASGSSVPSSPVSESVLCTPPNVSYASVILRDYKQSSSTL

Ki [1]: > 100000 nM
Ki [2]: > 10000 nM
Structure (SMILES): CCOC(=O)[C@]12CC1/C(=N\O)c1ccccc1O2 (some centres not stated) [CPCCOET]

IC50 [3]: 7 nM
Ki [3]: 3.5 nM
IC50 [4]: 2.3 nM
IC50 [5]: 2.4 nM
Activity [6]: inactive
Ki [1]: 1.7 nM
Activity [7]: inactive
Ki [2]: 1.8 nM
Structure (SMILES): CO/N=C1/C=C(C#Cc2cccc(C)n2)CCC1

Structure (SMILES): COc1cccc(C#Cc2cccc(C)n2)c1 [M-MPEP]
Ki [2]: 11 nM

Activity (Plasma [8]): 76%
Vd [9]: 11 L/kg
Drug uptake (Rattus norvegicus): 21 %ID
Activity (Plasma [10]): 92%
microsomal CLint [11]: 150 µL/min/mg
microsomal CLint [12]: 150 µL/min/mg
fraction unbound [13]: 0.068
Activity (Brain [14]): 21 pmol/g
Drug uptake (Brain [15]): 0.8 %ID
Kp [16]: 20
Kd [17]: 2.3 nM
Structure (SMILES): [3H]C([3H])([3H])O/N=C1/C=C(C#Cc2cccc(C)n2)CCC1
